Experimental data published in ChEMBL document CHEMBL1122589 (J Med Chem, 1984).
Active and inactive are the calls of the source. The rule behind the calls is not given here.

Legend:
Mus musculus [1] = species: Mus musculus; assay: Percentage increase in life span of drug-treated tumor bearing controls was determined no. in parentheses =no. of animals out of a 6 group that survived indefinitely; assay type: functional
Summary of the method: (§1)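 Survival of drug-treated mice bearing ip-inoculated leukemia was compared with untreated tumor-bearing controls. The result is expressed as percentage increase in life span (ILS), and a value above 20% was taken as statistically significant.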

P388 = assay: Dose of drug given intraperitoneally on days 1, 5, and 9 that provides the highest ILS value in mice bearing 10E6 ip inoculated P388 leukemia cells in vivo
Nucleic Acid = assay: Binding constant for DNA by ethidium bromide displacement; assay type: nucleic-acid assay
L1210 [2] = assay: In vitro concentration required to inhibit the growth of L1210 cells in culture by 50% following a 48 hr exposure.; assay type: functional; settings: Mus musculus, L1210, 48 h; read-out: ID50 (the source's name)
Mus musculus [3] = species: Mus musculus; assay: Percentage increase in life span of drug-treated tumor bearing controls was determined; assay type: functional; summary of the method: as §1
[4] = Dissociation constant in aqueous DMF.; assay type: physicochemical
Summary of the method: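 pKa obtained by UV spectroscopy in 20% aqueous DMF.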

L1210 [5] = assay: Dose of drug given intraperitoneally on a qd 1-5 schedule that provides the highest ILS value in mice bearing 10E6 ip inoculated L1210 leukemia cells; assay type: functional, Mus musculus
Summary of the method: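 Mice inoculated ip with 10⁶ L1210 leukemia cells; drug given ip daily on days 1-5 (qd 1-5). Optimal dose, in mg/kg/day, is the dose giving the highest increase in life span (ILS).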

L1210 [6] = assay: Potency against L1210 leukemia cells in culture in vitro according to the NCI protocols Nanomolar concentration required to inhibit the growth of L1210 cells in culture by 50% following a 48 hr exposure; assay type: functional; settings: Mus musculus, L1210, 48 h; read-out: ID50 (the source's name)
Summary of the method: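 L1210 leukaemia cells were grown in culture and exposed to drug for 48 h. The value is the drug concentration giving 50% growth inhibition, expressed in nanomolar.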

Mus musculus [7] = assay: Dose of drug given intraperitoneally on days 1, 5, and 9 that provides the highest ILS value in mice bearing 10E6 ip inoculated P388 leukemia cells in vivo
Mus musculus [8] = species: Mus musculus; assay: Percentage increase in life span of drug-treated tumor bearing controls was determined no. in parentheses are the animals (out of a group of 6) that survived indefinitely; assay type: functional; summary of the method: as §1
Mus musculus [9] = species: Mus musculus; assay: Percentage increase in life span of drug-treated tumor bearing controls was determined; IN- Inactive at the highest dose tested; assay type: functional, organism-based

Structure (SMILES) | OD (P388) | Log K (Nucleic Acid) | IC50 (L1210 [2]) | ILS (Mus musculus [3]) | OD (L1210 [5]) | further results
CN(CCO)c1cc(NS(C)(=O)=O)ccc1Nc1c2ccccc2nc2ccccc12 | 100 mg/kg | 5.52 | 1400 nM | – | – | ILS (Mus musculus [1]): 100%
CCCCCCNc1cc(NS(C)(=O)=O)ccc1Nc1c2ccccc2nc2ccccc12 | 60 mg/kg | 6.36 | 136 nM | – | – | –
CS(=O)(=O)Nc1ccc(Nc2c3ccccc3nc3ccccc23)c(O)c1 | – | 5.53 | 4000 nM | 88% | 25 mg/kg | pKa [4]: 7.56
CS(=O)(=O)Nc1ccc(Nc2c3ccccc3nc3ccccc23)c(OCCO)c1 | – | 5.91 | > 1700 nM | 67% | 62.5 mg/kg | pKa [4]: 7.53
CCCCCNc1cc(NS(C)(=O)=O)ccc1Nc1c2ccccc2nc2ccccc12 | 30 mg/kg | 6.42 | – | – | – | IC50 (L1210 [6]): 117 nM
CC(C)Oc1cc(NS(C)(=O)=O)ccc1N=c1c2ccccc2[nH]c2ccccc12 | – | 5.17 | > 1700 nM | – | >500 mg/kg | pKa [4]: 7.51
CS(=O)(=O)Nc1ccc(Nc2c3ccccc3nc3ccccc23)cc1 | – | – | 35 nM | 107% | 45 mg/kg | –
CCCCCCCNc1cc(NS(C)(=O)=O)ccc1Nc1c2ccccc2nc2ccccc12 | 45 mg/kg | 6.54 | 181 nM | – | – | –
CCCNc1cc(NS(C)(=O)=O)ccc1Nc1c2ccccc2nc2ccccc12 | 66 mg/kg | 6.57 | 286 nM | – | – | –
CS(=O)(=O)Nc1ccc(Nc2c3ccccc3nc3ccccc23)c(Cl)c1 | – | 5.45 | 1300 nM | – | >500 mg/kg | –
CS(=O)(=O)Nc1ccc(Nc2c3ccccc3nc3ccccc23)c(N2CCOCC2)c1 | 100 mg/kg | 5.26 | > 1600 nM | – | – | –
CN(C)c1cc(NS(C)(=O)=O)ccc1Nc1c2ccccc2nc2ccccc12 | 166 mg/kg | – | – | – | – | ILS (Mus musculus [1]): 210%
CCOc1cc(NS(C)(=O)=O)ccc1Nc1c2ccccc2nc2ccccc12 | – | 5.68 | 600 nM | 29% | 250 mg/kg | pKa [4]: 7.55
CCCCCCCS(=O)(=O)Nc1ccc(Nc2c3ccccc3nc3ccccc23)c(NC)c1 | 45 mg/kg | 6.44 | 397 nM | 47% | – | –
CCCS(=O)(=O)Nc1ccc(Nc2c3ccccc3nc3ccccc23)c(NC)c1 | 20 mg/kg | 6.61 | 86 nM | 73% | – | –
COc1cc(NS(C)(=O)=O)ccc1Nc1c2ccccc2nc2ccccc12 [AMSACRINE] | – | 5.57 | – | 114% | 6.7 mg/kg | –
CS(=O)(=O)Nc1ccc(Nc2c3ccccc3nc3ccccc23)c(NCCO)c1 | 45 mg/kg | 6.49 | 86 nM | 89% | – | –
CS(=O)(=O)Nc1ccc(Nc2c3ccccc3nc3ccccc23)c(NC2CCCCC2)c1 | 45 mg/kg | 6.3 | 470 nM | – | – | –

Structure (SMILES) | OD (P388) | Log K (Nucleic Acid) | IC50 (L1210 [2]) | ILS (Mus musculus [3]) | OD (L1210 [5]) | further results
CNc1cc(NS(C)(=O)=O)ccc1Nc1c2ccccc2nc2ccccc12 | – | 6.42 | 71 nM | – | – | OD (Mus musculus [7]): 13.3 mg/kg; ILS (Mus musculus [8]): 152%
CCNc1cc(NS(C)(=O)=O)ccc1Nc1c2ccccc2nc2ccccc12 | 45 mg/kg | 6.54 | 229 nM | 69% | – | –
CCS(=O)(=O)Nc1ccc(Nc2c3ccccc3nc3ccccc23)c(NC)c1 | 13.3 mg/kg | 6.62 | 43 nM | 99% | – | –
CS(=O)(=O)Nc1ccc(Nc2c3ccccc3nc3ccccc23)c(N2CCCC2)c1 | 45 mg/kg | 5.49 | 1300 nM | – | – | –
Cc1cc(NS(C)(=O)=O)ccc1Nc1c2ccccc2nc2ccccc12 | – | 5.74 | 120 nM | 106% | 97 mg/kg | –
CC(=O)NNc1cc(NS(C)(=O)=O)ccc1Nc1c2ccccc2nc2ccccc12 | – | 5.89 | > 1500 nM | – | – | –
CS(=O)(=O)Nc1ccc(Nc2c3ccccc3nc3ccccc23)c(NCC(O)CO)c1 (stereo unspecified) | 45 mg/kg | 6.71 | 219 nM | 84% | – | –
CS(=O)(=O)Nc1ccc(Nc2c3ccccc3nc3ccccc23)c([N+](=O)[O-])c1 | – | 5.61 | 9000 nM | – | >500 mg/kg | ILS (Mus musculus [9]): inactive
CCCCS(=O)(=O)Nc1ccc(Nc2c3ccccc3nc3ccccc23)c(NC)c1 | 45 mg/kg | 6.66 | 102 nM | 67% | – | –
CCCCCS(=O)(=O)Nc1ccc(Nc2c3ccccc3nc3ccccc23)c(NC)c1 | 20 mg/kg | 6.58 | 144 nM | 61% | – | –
CCN(CC)c1cc(NS(C)(=O)=O)ccc1Nc1c2ccccc2nc2ccccc12 | 100 mg/kg | 5.35 | 4600 nM | – | – | –
CCCCCCCCS(=O)(=O)Nc1ccc(Nc2c3ccccc3nc3ccccc23)c(NC)c1 | 30 mg/kg | 6.51 | 217 nM | 42% | – | –
CS(=O)(=O)Nc1ccc(Nc2c3ccccc3nc3ccccc23)c(N)c1 | – | 6.28 | 1200 nM | 106% | 45 mg/kg | –
CS(=O)(=O)Nc1ccc(Nc2c3ccccc3nc3ccccc23)c(N2CCCCC2)c1 | 100 mg/kg | 5.69 | > 1600 nM | – | – | –
CCCCNc1cc(NS(C)(=O)=O)ccc1Nc1c2ccccc2nc2ccccc12 | 45 mg/kg | 6.36 | 185 nM | – | – | –
CS(=O)(=O)Nc1ccc(Nc2c3ccccc3nc3ccccc23)c(F)c1 | – | 5.65 | 800 nM | – | >500 mg/kg | pKa [4]: 6.62
CCCCCCS(=O)(=O)Nc1ccc(Nc2c3ccccc3nc3ccccc23)c(NC)c1 | 100 mg/kg | 6.41 | 443 nM | 36% | – | –
